tolC growth inh: growth inhibitors of E. coli tolC mutant, primary screen, strain BW25113 ΔtolC::kan, 384-well; OD615; growth inhibition, % at 10 µM (by protocol); actives 2.2% (n = 65,000); AID 573, 2007;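 active = growth inhibition at or above a cutoff equal to the mean over every tested compound plus 3 SD, cut at about 60% in these data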;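 note: growth measured after 20 h incubation at 37 °C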
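test system = E. coli BW25113 ΔtolC::kan bacteria | medium = LB with kanamycin 50 µg/mL | signal = OD at 615 nm | schedule = 37 °C, 20 h exposure | evaluation = % inhibition of E. coli growth | compound dosing = one dose of 10 µM final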
Ecoli WT expand: growth inhibitors of wild-type E. coli, primary screen, strain BW25113, expanded library, OD600; actives 0.15% (n = 98,000); OD600 absorbance; growth inhibition, % at 100 µM;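 active = growth inhibition above about 50% at one test dose, limit read from the data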;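 note: growth measured after 20 h incubation at 37 °C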
CYP2C9 inh: blockers of cytochrome P450 2C9 activity – biochemical, luminescence, ADME assay, primary screen | P11712 | CYP2C9 Supersomes, luciferin-H conversion | inhibition, % at 5 µM | actives 20% (n = 96,000);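 active = blocking of liver enzyme CYP2C9 beyond about 50% at 5 µM, limit read from the data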
CYP2C9 act: human CYP2C9 activators, primary screen, biochemical, luminescence; recombinant CYP2C9, luciferin-H conversion; active compounds read high; factor 1 = untreated enzyme, 0 = blocked; Cytochrome P450 2C9 (Homo sapiens), P11712; activation factor at 5 µM; actives 1.4% (n = 96,000);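 active = activation factor of 2 or more for CYP2C9 at a 5 µM dose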;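 note: 0 = sulfaphenazole-blocked wells and 1 = vehicle-only wells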
CYP2C19 activ: human CYP2C19 activators, primary screen, biochemical, luminescence. recombinant CYP2C19, luciferin-H EGE luminescence; active compounds read high; 0 = fully inhibited enzyme, 1 = untreated enzyme. activation factor at 5 µM. 96,000 tested, under 10 active;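 active = activation factor of at least 2 at 5 µM in the primary screen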;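 note: 0 = wells with 2.5 mM tranylcypromine and 1 = vehicle-only wells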
Target sequence (P33261 whole entry, looked up): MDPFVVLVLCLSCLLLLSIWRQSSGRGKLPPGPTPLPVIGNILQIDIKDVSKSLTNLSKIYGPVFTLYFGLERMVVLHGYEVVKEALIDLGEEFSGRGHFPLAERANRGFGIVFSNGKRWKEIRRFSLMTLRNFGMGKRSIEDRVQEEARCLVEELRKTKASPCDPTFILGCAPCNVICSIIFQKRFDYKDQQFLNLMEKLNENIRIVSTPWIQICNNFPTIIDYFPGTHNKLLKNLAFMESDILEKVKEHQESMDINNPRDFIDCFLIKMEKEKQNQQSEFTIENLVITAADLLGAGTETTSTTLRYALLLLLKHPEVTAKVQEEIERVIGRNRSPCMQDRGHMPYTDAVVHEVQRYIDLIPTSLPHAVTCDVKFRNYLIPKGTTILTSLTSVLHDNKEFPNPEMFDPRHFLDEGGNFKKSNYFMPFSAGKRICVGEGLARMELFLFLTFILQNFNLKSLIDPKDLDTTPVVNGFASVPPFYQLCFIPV
CYP2C19 inhib: blockers of cytochrome P450 2C19 activity – biochemical, luminescence, ADME assay, primary screen; actives 21% (n = 96,000); inhibition, % at 5 µM; P33261; CYP2C19 Supersomes, luciferin-H EGE luminescence, 30 min; AID 778, 2007;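 active = CYP2C19 inhibition above a set limit at 5 µM in the primary screen, cut at about 50% in these data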;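 note: plate controls were negative control wells for no effect and 2.5 mM tranylcypromine positive control for full effect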
* marks the source's active call; other numbers are inactive results; . = no result shown. Compounds with a hit are over-represented: about 29% of the library has one in this group of screens.

SMILES	tolC growth inh	Ecoli WT expand	CYP2C9 inh	CYP2C9 act	CYP2C19 activ	CYP2C19 inhib
O=C(Nc1cccc(C(F)(F)F)c1)c1cc(-c2cccs2)on1	6	-8	-147	2.5*	1.1	-6
Cc1ccc(NS(=O)(=O)c2cccc(C(=O)n3ncc(C#N)c3N)c2)c(C)c1	-26	8	51*	0.5	0.7	27
CC1CCc2nc3ccc(S(=O)(=O)N4CCC(C(=O)NC5CCCC5)CC4)cc3c(C(=O)O)c2C1 (stereo not given)	-15	8	60*	0.4	0.7	28
Cn1c(=O)c2c(nc(-n3ccnc3)n2Cc2ccc([N+](=O)[O-])cc2)n(C)c1=O	.	0	-8	1.1	1	4
CCOC(=O)c1sc2cc([N+](=O)[O-])cc(SCC(C)C)c2c1N	.	-10	17	0.8	1.1	-7
O=c1c2ccccc2n2nnnc2n1-c1ccccc1	-6	4	-2	1	1	0
CC(C)OC(=O)c1c(NC(=O)c2cnn3c2NC(c2ccccc2)CC3C(F)F)sc2c1CCCC2 (stereo not given)	.	-8	-9	1.1	1	-2
COCCN1C(=O)c2ccccc2C(C(=O)N2CCN(c3ccccn3)CC2)C1c1ccc(F)cc1 (stereo not given)	0	4	.	.	.	.
O=S(=O)(c1ccc(N2CCN(c3ccc(F)cc3)CC2)cc1)N1CCCC1	-2	-13	7	0.9	1	1
CCc1c(C)nc2ncnn2c1N1CCC(C(=O)Nc2ccccc2)CC1	-1	3	66*	0.3	0.1	95*
O=C(c1ccccc1)N1CCCCC(S(=O)(=O)c2ccc3ccccc3c2)C1=O (stereo not given)	.	-23	-62	1.6	0.5	54*
CN(c1ccccc1)S(=O)(=O)c1ccc(NC(=S)Nc2ccccc2)cc1	.	6	60*	0.4	0.8	17
C=CCOC(=O)C1=C(C)NC(=O)NC1C1CC=CCC1 (stereo not given)	1	1	49	0.5	0	98*
Cc1ccc(CNC(=O)C(C)OC(=O)c2cccs2)cc1 (stereo not given)	.	-1	68*	0.3	0.2	77*
O=C(O)CSc1nc(-c2ccccc2)nc2c1oc1ccccc12	44	-9	91*	0.1	0.9	7
CCn1cc(C(=O)NCC2CCCO2)c(=O)c2cc(S(=O)(=O)N(C)C3CCCCC3)ccc21 (stereo not given)	2	3	61*	0.4	0.8	22
COc1cc2ncnc(NCc3ccc(C)cc3)c2cc1OC	.	5	-2	1	0.4	63*
O=c1c2ccccc2nc(SCc2cccc(F)c2)n1Cc1ccco1	30	-2	69*	0.3	1	2
Cc1cc(=O)cc(C)n1-c1ccc2c(c1)nc(C)n2-c1ccccc1	-12	.	-12	1.1	1.1	-6
COc1ccc(C(C(=O)NC2CCCCC2)N(C(=O)c2cccs2)c2ccc3c(c2)OCO3)cc1 (stereo not given)	.	-7	53*	0.5	0.7	26
Clc1ccccc1-c1nc(-c2cccnc2)no1	10	5	13	0.9	0.6	36
CCCCCNc1nc(-c2ccccc2)cs1	.	-6	64*	0.4	0.2	76*
COc1ccc(Cc2nc(-c3ccc(Cl)cc3)no2)cc1	50	4	3	1	1	-1
CCC(Oc1ccccc1)C(=O)Nc1nc2c(s1)C(=O)CC(C)(C)C2 (stereo not given)	.	-12	54*	0.5	0.9	12
CCCCN(CC)S(=O)(=O)c1ccccc1	.	8	-12	1.1	0.2	81*
SMILES	tolC growth inh	Ecoli WT expand	CYP2C9 inh	CYP2C9 act	CYP2C19 activ	CYP2C19 inhib
COC(=O)C1CCCN1C(=O)C1CCCN1C(=O)CNC(=O)OCc1ccccc1 (stereo not given)	-15	3	3	1	1.1	-6
O=C(COc1ccccc1)N1CCN=C1SCc1cccnc1	-10	-10	10	0.9	0.7	27
Cc1ccc2nc(N3CCN(S(=O)(=O)c4ccc(C)c(Cl)c4)CC3)c(C#N)cc2c1	.	-16	42	0.6	0.8	20
Cc1onc(-c2ccccc2)c1C(=O)N1CCN(S(=O)(=O)c2ccc3c(c2)OCCO3)CC1	14	-4	41	0.6	0.3	74*
[O-]/[N+](=C\c1ccncc1)c1ccccc1	-10	-3	19	0.8	0.8	21
O=C(O)c1cc(S(=O)(=O)N2CCOCC2)c(Sc2ccccn2)cc1Sc1ccccn1	-1	2	22	0.8	1	5
CCOC(=O)N1CCN(c2nc(SC)nc3sc4c(c23)CC(C)(C)OC4)CC1	27	.	81*	0.2	0.1	87*
Cn1c(=O)c2nc(-c3ccc(Cl)cc3Cl)oc2c2ccccc21	10	0	.	.	.	.
CCOC(=O)c1c(C)[nH]c(C(=O)OCC(=O)NC(C)C)c1C	.	-10	45	0.6	1	4
CCC1CCc2c(sc3ncnc(N4CCOCC4)c23)C1 (stereo not given)	36	11	43	0.6	0.1	89*
Cc1sc(NC(=O)c2ccccc2)c(C(=O)NC(C)C)c1C	.	-8	53*	0.5	0.9	5
CC(=O)NC12CC3CC(C)(C1)CC(NC(C)=O)(C3)C2	-11	-5	3	1	0.9	12
Cc1nc(CCNC(=O)COc2ccccc2)cs1	-4	7	-6	1.1	0.7	30
Cc1ccc(N(CC(=O)NC(C)c2ccccc2)S(=O)(=O)c2cccs2)cc1 (stereo not given)	.	-1	86*	0.1	0	98*
CCS(=O)(=O)c1ccc2c(c1)N(S(C)(=O)=O)CC(C(=O)NCc1ccccc1OC)O2 (stereo not given)	.	3	62*	0.4	0.8	17
COc1cc(NS(=O)(=O)c2ccc(F)cc2)c(OC)cc1NC(=O)C1CC1	10	5	16	0.8	0	98*
Cc1ccc(CN(C)CCc2ccccn2)cc1	-2	3	15	0.8	0.6	44
COc1ccc2nc(SCc3cccnc3)c(C#N)cc2c1	.	0	49	0.5	0.6	39
COc1ccc(S(=O)(=O)N2Cc3ccccc3CC2C(=O)Nc2nccs2)cc1 (stereo not given)	.	-6	.	.	0.1	93*
CCOc1cc2[nH]c(=S)n(CC3CCCN3CC)c(=O)c2cc1OCC (stereo not given)	0	7	-6	1.1	1.1	-12
CC1CC(=O)N(CC(=O)N2CCCC2)c2ccccc2S1 (stereo not given)	-7	1	-24	1.2	1.1	-8
CC(C(=O)NCC1CCCO1)n1cccc1C(=O)c1ccccc1 (stereo not given)	-8	-13	8	0.9	0.9	11
CCc1ccc(NC(=O)c2cc(-c3ccc(OC)cc3)on2)cc1	-9	-14	14	0.9	1	-4
CCS(=O)(=O)NCc1cn2ccsc2n1	-15	7	-1	1	1.1	-8

Assay outcomes as filed in PubChem.
